Screening results deposited in PubChem by several laboratories.
Cl transport mod – KCC2 cotransporter modulators, thallium flux, primary screen, cell-based, HEK293 KCC2, FluoZin-2 fluorescence, MLSMR; Solute carrier family 12 member 5 (Homo sapiens), Q9H2X9; KCC2 cells, thallium flux FluoZin-2 fluorescence; B-score of Tl+ flux slope (higher = more flux/activation; lower = inhibition) at 10 µM; 2.2% of 190,000 active; AID 1456, 2008;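 active = thallium flux slope and its plate-corrected score both differing from the plate sample mean at a set confidence after two filtering rounds, in either direction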;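 note: slope of fluorescence scaled to starting intensity during 10 to 20 s after thallium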
Mot1-301 SUMO – yeast Mot1-301 growth rescue at high temperature, primary screen, SUMOylation pathway inhibitor project, S. cerevisiae, ATP luminescence, 38.5C | S. cerevisiae Mot1-301 growth rescue; percent above DMSO median, 100 means doubled | 1% of 320,000 active | growth rescue, % at 18.8 µM;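 active = every valid replicate shows activation above 250% relative to neutral control wells; inactive = the rest, any valid replicate at or below 250%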;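 note: OY570 slx delta 5 strain wells were the positive control but not used for scaling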
KCNQ1 pot – potentiators or activators of KCNQ1 channel, primary screen, cell-based, thallium flux, high-throughput. Potassium voltage-gated channel subfamily KQT member 1 (Homo sapiens), P51787. CHO-K1 KCNQ1, thallium flux FluxOR fluorescence; stronger effect = higher value. B-score at 10 µM. 0.35% of 310,000 active;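 active = fluorescence ratio B-score, a plate-corrected score, at least three library SD, with initial intensity B-score within 5 SD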
Target sequence (P51787 whole entry, looked up): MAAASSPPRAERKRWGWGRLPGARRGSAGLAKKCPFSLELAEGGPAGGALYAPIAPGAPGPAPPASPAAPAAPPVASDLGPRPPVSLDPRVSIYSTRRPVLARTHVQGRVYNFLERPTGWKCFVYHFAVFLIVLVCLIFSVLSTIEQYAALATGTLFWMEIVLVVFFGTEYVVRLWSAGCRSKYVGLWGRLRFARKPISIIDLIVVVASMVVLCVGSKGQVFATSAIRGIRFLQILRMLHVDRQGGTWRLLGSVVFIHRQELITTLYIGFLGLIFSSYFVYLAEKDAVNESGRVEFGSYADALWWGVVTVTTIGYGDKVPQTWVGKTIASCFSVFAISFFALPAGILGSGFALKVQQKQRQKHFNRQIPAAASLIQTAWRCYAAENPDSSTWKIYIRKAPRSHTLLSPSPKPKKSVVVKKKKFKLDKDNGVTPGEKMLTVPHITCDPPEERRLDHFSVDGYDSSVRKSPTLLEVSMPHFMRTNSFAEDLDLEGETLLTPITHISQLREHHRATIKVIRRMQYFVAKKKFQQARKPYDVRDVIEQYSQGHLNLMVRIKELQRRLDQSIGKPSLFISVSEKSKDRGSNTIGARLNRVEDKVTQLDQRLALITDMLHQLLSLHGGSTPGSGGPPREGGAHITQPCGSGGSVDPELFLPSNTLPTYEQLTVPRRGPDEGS
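System: CHO-K1 cells stably expressing KCNQ1 / Medium: assay buffer for compound exposure, DMSO matched across wells / Reagent: thallium- and potassium-containing depolarizing buffer / Compound: one concentration, matched DMSO / Incubation: 20 min compound pretreatment at room temperature / Measured by: kinetic FluxOR fluorescence, 10 s baseline plus 110 s post-stimulus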
hERG protect – hERG rescue from dofetilide block, primary screen, cell-based, CHO-hERG, FluxOR thallium flux, dofetilide IC70; activation (rescue from dofetilide block), less the hit threshold, % at 10 µM; dofetilide IC70 present; 0.51% of 310,000 active; AID 1511, 2009;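 active = activation above the mean of controls blocked by dofetilide plus 5 SD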;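 note: thallium influx through hERG after potassium depolarization seen as dye fluorescence rise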
AI-2 QS modul – Vibrio harveyi AI-2 quorum sensing modulators, primary screen, JMH597 strain, luminescence/OD600 ratio | AID 2094, 2009 | 0.4% of 300,000 active | Vibrio harveyi JMH597 AI-2 luminescence/OD600 ratio, 9 h; stronger effect = lower value; strain lacks LuxN and CqsS sensors; 0 = neutral-control median | activity change, % at 7.5 µM; in the data active = activity change below about -75%, passing the limit was not always enough;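 note: luminescence divided by OD600 gain over 9 h not by final OD600 alone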
KCNQ1 inh – inhibitors of human KCNQ1 channel, primary screen, cell-based, thallium flux, high-throughput. Potassium voltage-gated channel subfamily KQT member 1 (Homo sapiens), P51787. CHO-K1 KCNQ1, FluxOR thallium flux fluorescence; stronger effect = higher value. B-score at 10 µM. 1.3% of 310,000 active. AID 2642, 2010;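 active = compounds whose thallium flux B-score, printed positive for inhibition, exceeds three library SD while starting fluorescence stays within three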;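 note: channel opened by potassium depolarization with thallium stimulus after 20 min compound exposure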
Mot1 SUMO dose – growth restoration of Mot1-301 yeast on galactose, dose response, SUMO pathway inhibitor project, whole organism, S. cerevisiae, ATP luminescence, cherry-picked samples; AID 493004, 2010; growth activity, percent, % at 42 µM; S. cerevisiae Mot1-301 galactose growth, 24 h; -100 = growth of slx-deleted rescue strain; 2,300 tested, under 10 active; shares compounds with Mot1-301 SUMO;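 active = Signal drops as the depositor expects, and the fitted half-maximal dose is no more than ten times the top valid tested dose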;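 note: more negative values mean stronger growth rescue toward the control strain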
Starred values were filed as active, the others as inactive; i = inactive; ? = inconclusive; · = no result shown; + = active, no number. Compounds with a hit are over-represented: about 4.2% of the library has one in this group of screens.

SMILES	Cl transport mod	Mot1-301 SUMO	KCNQ1 pot	hERG protect	AI-2 QS modul	KCNQ1 inh	Mot1 SUMO dose
CCOC(=O)N1CCN(C(=O)CNC(=O)c2nn(-c3ccc(OC)cc3OC)c(=O)c3ccccc23)CC1	·	-16	i	-11	3	i	·
Cc1nnc(SCC(=O)NC(C)(C)C)n1NCc1ccc(Cl)cc1	-0.83	785*	i	-6	22	i	0
Cc1cc(C)nc(NNC(=O)c2ccccc2O)n1	-0.39	-6	i	-2	13	i	·
CC(CCc1ccccc1)NC(=O)CCc1cn(C)c2ccccc12 (stereo not given)	·	87	i	-6	11	i	·
CCN(CC(=O)NCc1ccc(Cl)cc1)C(=O)/C=C/c1ccc(C#N)cc1	·	821*	i	-4	15	i	1
COc1ccc2c(c1)cc(C(=O)N[C@H](C(=O)N1CCC(C(=O)O)CC1)C(C)C)n2C	·	12	i	0	-6	i	·
CCC1CCCCN1CCCNC(=O)Cn1ncn2nc(-c3ccc(OC)cc3)cc2c1=O (stereo not given)	·	30	i	-12	60	i	·
O=C(Nc1ccc2nc(-c3ccc4nc[nH]c4c3)[nH]c2c1)c1cccs1	0.25	465*	i	-10	32	i	0
O=c1c2ccccc2ncn1Cc1ccc(Cl)cc1	0.57	987*	i	-4	5	i	0
CC(C)(CC(=O)OCC(=O)Nc1ccccc1F)CC1=NS(=O)(=O)c2ccccc2N1	·	-20	i	-3	10	i	·
Cc1cc(NC(=O)CSc2n[nH]c(N)n2)no1	·	-6	i	-4	20	i	·
COc1cccc(N=Nc2c(=O)[nH]n3c(=O)cc(C)[nH]c23)c1	-0.021	372*	i	-10	0	i	1
CC12CCC(C(=O)Nc3nccs3)(OC1=O)C2(C)C (stereo not given)	0.082	15	i	-12	0	i	·
CCOc1ncccc1C(=O)NCC(c1ccccc1)N(C)C (stereo not given)	·	158	i	-8	31	i	·
COc1ccc(/C=C(\C#N)C(=O)c2cccn2C)cc1	·	396*	i	-6	35	i	0
COCCN(C(=O)C1CC1)c1nnc(-c2ccc(C)cc2)s1	-0.04	731*	i	-2	11	i	0
CCC(=O)Nc1cccc(-c2csc(-c3ccccc3)n2)c1	-4	-2	i	-10	-27	i	·
Cc1ccc(-c2csc3ncnc(NS(=O)(=O)c4ccc(Cl)cc4)c23)cc1	0.091	-9	i	-4	15	i	·
Cc1ccc(CSc2ncnc3c2cnn3-c2ccccc2)cc1	1.1	-14	i	-7	0	i	·
CN(CC(=O)Nc1ccncc1)S(=O)(=O)c1ccc(Br)cc1	-1.2	12	i	-6	21	i	·
CN(C(=O)COC(=O)c1cc2ccccc2cc1O)c1c(N)n(Cc2ccccc2)c(=O)[nH]c1=O	·	427*	i	-4	·	i	0
CC1CN(Cc2ccccc2)C(C)CC1O (stereo not given)	-0.25	-14	i	-9	14	i	·
Cc1ccc(S(=O)(=O)NCc2ccc(C(=O)N3CCN(c4ccccn4)CC3)cc2)cc1	·	662*	i	-1	5	i	1
O=C1C([N+](=O)[O-])=C(O)c2cccc3cccc1c23	·	-5	i	-5	11	i	·
COc1ccc(CC(O)COS(N)(=O)=O)cc1 (stereo not given)	·	2	i	-4	7	i	·
SMILES	Cl transport mod	Mot1-301 SUMO	KCNQ1 pot	hERG protect	AI-2 QS modul	KCNQ1 inh	Mot1 SUMO dose
O=C(Nc1ccc(Cl)c(Cl)c1)Nc1nccs1	1	29	i	-9	26	i	·
CC(NC(=O)NC1CCCCC1)C(c1cccs1)N1CCN(c2ccccc2)CC1 (stereo not given)	·	100	i	-5	14	i	·
O=C(Cc1cccs1)NNC(=S)NC(=O)c1ccccc1	3.3	160	i	-16	?	i	·
CCN(CC)S(=O)(=O)c1cccc(NC(=O)COC(=O)C2COc3ccccc3O2)c1 (stereo not given)	-1.4	0	i	-8	26	i	·
Cc1nnc(SCC(=O)NCc2ccccc2Cl)[nH]c1=O	0.37	+	i	-3	28	i	1
COc1ccc([N+](=O)[O-])c2c(=O)ccoc12	-0.38	585*	i	-2	17	i	0
CCOC(=O)C(NCCOC)(NC(C)=O)C(F)(F)F (stereo not given)	-0.069	-10	i	-1	4	i	·
N#Cc1c(-c2ccco2)cc(-c2cccnc2)nc1N	·	675*	i	-9	17	i	1
O=S(=O)(c1ccccc1)N1CCN(c2nc3ccccc3s2)CC1	-0.33	453*	i	-2	11	i	0
O=C(O)CCc1ccc(-c2ccccc2)n1NC(=O)c1cccs1	-1.3	670*	i	-3	32	i	1
Cc1cc(C)c(NC(N)=S)c(C)c1	0.56	10	i	-6	8	i	·
O=C(COC(=O)c1cc([N+](=O)[O-])ccc1N1CCOCC1)Nc1cccc(F)c1	·	694*	i	-5	38	i	-1
Cc1cc(NS(=O)(=O)c2ccc(NC(=O)COc3cc(C)c(Cl)c(C)c3)cc2)no1	·	9	·	·	·	·	·
CC(C)N(CCCNC(=O)Cn1c(=O)c2cccn2c2ccccc21)Cc1ccccc1	·	3	i	-8	7	i	·
CN(C)c1ccnc2sc3c(NCC(O)CO)ncnc3c12 (stereo not given)	0.43	616*	i	1	13	i	0
CN(C(=O)c1cccc(C#CC(C)(C)O)c1)C1CCCN(Cc2ccccc2F)C1 (stereo not given)	·	14	i	-10	4	i	·
